≈ marks a conversion by molar mass, not a printed value. Calls of active or inactive are those of the source. The rule behind the calls is not given here.
How the values were obtained:
[1] = target: T1, Cell division protein FtsZ (Staphylococcus aureus) (UniProt P0A031); test: Stimulation of purified Staphylococcus aureus FtsZ polymerization at 40 ug/ml by microtiter plate based light-scattering assay in presence of 10 mM depolymerizing agent GDP
T1 sequence (whole entry): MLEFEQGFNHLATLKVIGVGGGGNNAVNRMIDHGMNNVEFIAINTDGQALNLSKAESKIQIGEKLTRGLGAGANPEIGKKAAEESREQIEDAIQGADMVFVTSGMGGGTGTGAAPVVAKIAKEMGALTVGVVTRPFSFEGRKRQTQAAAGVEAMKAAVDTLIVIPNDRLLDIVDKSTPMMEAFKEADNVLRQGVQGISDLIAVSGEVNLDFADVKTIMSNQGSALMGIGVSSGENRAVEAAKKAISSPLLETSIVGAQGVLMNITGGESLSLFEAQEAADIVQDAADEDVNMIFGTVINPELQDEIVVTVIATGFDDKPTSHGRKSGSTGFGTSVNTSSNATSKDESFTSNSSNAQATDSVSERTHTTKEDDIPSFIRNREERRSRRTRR

Enterococcus faecalis [2] = test: microbe, parasite or virus in culture; format: functional; details: ATCC 51575
Enterococcus faecalis [3] = test: microbe, parasite or virus in culture; format: functional; details: ATCC 19433
Staphylococcus aureus [4] = test: microbe, parasite or virus in culture; format: functional; details: ATCC 33591
Staphylococcus aureus [5] = test: microbe, parasite or virus in culture; format: functional; details: 8325-4
Staphylococcus aureus [6] = test: Bactericidal activity against methicillin-sensitive Staphylococcus aureus 8325-4; format: functional
Method in brief: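 MBC against MSSA strain 8325-4, determined per a previously described method; paired MIC by CLSI broth microdilution, MIC being lowest concentration giving ≥90% growth inhibition.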

Staphylococcus aureus [7] = test: Bactericidal activity against methicillin-resistant Staphylococcus aureus ATCC 33591; format: functional
Enterococcus faecalis [8] = test: Ratio of MBC to MIC for vancomycin-resistant Enterococcus faecalis ATCC 51575; format: functional
Method in brief: (§1)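 Ratio of MBC to MIC, both in µg/mL. MIC was found by CLSI broth microdilution as the lowest concentration giving ≥90% growth inhibition. MBC was found by a previously described method. Per CLSI, a ratio of 1–2 is read as bactericidal and ≥8 as bacteriostatic.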

Enterococcus faecalis [9] = test: Bactericidal activity against vancomycin-resistant Enterococcus faecalis ATCC 51575; format: functional
Staphylococcus aureus [10] = test: Ratio of MBC to MIC for methicillin-sensitive Staphylococcus aureus 8325-4; format: functional
[11] = target: T1, Cell division protein FtsZ (Staphylococcus aureus); test: Stimulation of purified Staphylococcus aureus FtsZ polymerization at 40 ug/ml by microtiter plate based light-scattering assay
Staphylococcus aureus [12] = test: Ratio of MBC to MIC for methicillin-resistant Staphylococcus aureus ATCC 33591; format: functional; method in brief: as §1

In the case of `CC(C)(C)c1ccc(-c2cccc3c(CNC(=N)N)ncnc23)cc1`, the Activity [1] was “Active”, the MIC (Enterococcus faecalis [2]) was greater than 64 µg/mL and the MIC (Enterococcus faecalis [3]) was greater than 64 µg/mL. It also gave an MIC (Staphylococcus aureus [4]) of 64 µg/mL (≈ 192 µM) and an MIC (Staphylococcus aureus [5]) of 16 µg/mL (≈ 48 µM).
For `CC(C)(C)c1ccc(-c2ncnc3c(CN)cccc23)cc1`, the Activity [1] was “Active”, the MIC (Enterococcus faecalis [2]) was 64 µg/mL (≈ 220 µM) and the MIC (Enterococcus faecalis [3]) was 64 µg/mL (≈ 220 µM). The MIC (Staphylococcus aureus [4]) was 64 µg/mL (≈ 220 µM) and the MIC (Staphylococcus aureus [5]) was 32 µg/mL (≈ 110 µM).
For `CC(C)(C)c1ccc(-c2cc(C(=O)NCCO)cc(-c3cnc4ccccc4n3)c2)cc1`, the Activity [1] was “Active”, the MIC (Enterococcus faecalis [2]) was greater than 64 µg/mL and the MIC (Enterococcus faecalis [3]) was greater than 64 µg/mL. For the same compound, the MIC (Staphylococcus aureus [4]) was greater than 64 µg/mL and the MIC (Staphylococcus aureus [5]) was greater than 64 µg/mL.
Work on `CC[C@H]1OC(=O)[C@H](C)[C@@H](O[C@H]2C[C@@](C)(OC)[C@@H](O)[C@H](C)O2)[C@H](C)[C@@H](O[C@@H]2O[C@H](C)C[C@H](N(C)C)[C@H]2O)[C@](C)(O)C[C@@H](C)C(=O)[C@H](C)[C@@H](O)[C@]1(C)O` [ERYTHROMYCIN] yielded an MIC (Enterococcus faecalis [2]) greater than 64 µg/mL, an MIC (Enterococcus faecalis [3]) of 1 µg/mL (≈ 1.36 µM) and an MIC (Staphylococcus aureus [4]) greater than 64 µg/mL. It also gave an MIC (Staphylococcus aureus [5]) of 0.13 µg/mL (≈ 0.177 µM) and an MBC (Staphylococcus aureus [6]) of 32 µg/mL (≈ 43.6 µM).
`CC(C)(C)c1ccc(-c2cc(C(=O)NCCN)cc(-c3cnc4ccccc4n3)c2)cc1` was tested, and the Activity [1] was “Active”, the MIC (Enterococcus faecalis [2]) was 8 µg/mL (≈ 18.8 µM) and the MIC (Enterococcus faecalis [3]) was 8 µg/mL (≈ 18.8 µM). It also gave an MIC (Staphylococcus aureus [4]) of 4 µg/mL (≈ 9.42 µM) and an MIC (Staphylococcus aureus [5]) of 4 µg/mL (≈ 9.42 µM).
In the case of `c1ccc(-c2cccc(-c3cnc4ccccc4n3)c2)cc1`, the Activity [1] was “Active”, the MIC (Enterococcus faecalis [2]) was greater than 64 µg/mL and the MIC (Enterococcus faecalis [3]) was greater than 64 µg/mL. It also gave an MIC (Staphylococcus aureus [4]) greater than 64 µg/mL and an MIC (Staphylococcus aureus [5]) greater than 64 µg/mL.
`C[n+]1cc(-c2cccc(F)c2)nc2ccccc21.[I-]` was tested, and the Activity [1] was “Active”, the MIC (Enterococcus faecalis [2]) was 32 µg/mL and the MIC (Enterococcus faecalis [3]) was 32 µg/mL. It also gave an MIC (Staphylococcus aureus [4]) of 4 µg/mL and an MIC (Staphylococcus aureus [5]) of 2 µg/mL.
In the case of `CN[C@H](CC(C)C)C(=O)N[C@H]1C(=O)N[C@@H](CC(N)=O)C(=O)N[C@H]2C(=O)N[C@H]3C(=O)N[C@H](C(=O)N[C@H](C(=O)O)c4cc(O)cc(O)c4-c4cc3ccc4O)[C@H](O)c3ccc(c(Cl)c3)Oc3cc2cc(c3O[C@@H]2O[C@H](CO)[C@@H](O)[C@H](O)[C@H]2O[C@H]2C[C@](C)(N)[C@H](O)[C@H](C)O2)Oc2ccc(cc2Cl)[C@H]1O` [VANCOMYCIN], the MBC (Staphylococcus aureus [7]) was 4 µg/mL (≈ 2.76 µM), the MIC (Enterococcus faecalis [2]) was greater than 64 µg/mL and the MIC (Enterococcus faecalis [3]) was 1 µg/mL (≈ 0.69 µM). For the same compound, the MBC (Staphylococcus aureus [6]) was 1 µg/mL (≈ 0.69 µM).
In the case of `C[n+]1cc(-c2cccc(-c3ccccc3)c2)nc2ccccc21.[I-]`, the Activity [1] was “Active”, the Ratio (Enterococcus faecalis [8]) was 8 and the MBC (Enterococcus faecalis [9]) was 64 µg/mL. It also gave a Ratio (Staphylococcus aureus [10]) of 8, an MBC (Staphylococcus aureus [7]) of 4 µg/mL and an MIC (Enterococcus faecalis [2]) of 8 µg/mL. It also gave an MIC (Enterococcus faecalis [3]) of 8 µg/mL, an MIC (Staphylococcus aureus [4]) of 0.5 µg/mL and an MIC (Staphylococcus aureus [5]) of 0.5 µg/mL. The Activity [11] was “inactive” and the MBC (Staphylococcus aureus [6]) was 4 µg/mL.
`Cc1onc(-c2ccccc2)c1C(=O)N[C@@H]1C(=O)N2[C@@H]1SC(C)(C)[C@@H]2C(=O)O` [OXACILLIN] gave an MIC (Enterococcus faecalis [2]) greater than 64 µg/mL, an MIC (Enterococcus faecalis [3]) of 8 µg/mL (≈ 19.9 µM) and an MIC (Staphylococcus aureus [4]) greater than 64 µg/mL. It also gave an MIC (Staphylococcus aureus [5]) of 0.06 µg/mL (≈ 0.149 µM).
With `COC(=O)c1cc(-c2ccc(C(C)(C)C)cc2)cc(-c2cnc3ccccc3n2)c1` the Activity [1] was “Active”, the MIC (Enterococcus faecalis [2]) was greater than 64 µg/mL and the MIC (Enterococcus faecalis [3]) was greater than 64 µg/mL. It also gave an MIC (Staphylococcus aureus [4]) greater than 64 µg/mL and an MIC (Staphylococcus aureus [5]) greater than 64 µg/mL.
In the case of `CC(C)(C)c1ccc(-c2cnc3c(CNC(=N)N)cccc3n2)cc1`, the Activity [1] was “Active”, the Ratio (Enterococcus faecalis [8]) was 1 and the Ratio (Staphylococcus aureus [12]) was 2. The MBC (Enterococcus faecalis [9]) was 16 µg/mL (≈ 48 µM), the Ratio (Staphylococcus aureus [10]) was 1 and the MBC (Staphylococcus aureus [7]) was 8 µg/mL (≈ 24 µM). It also gave an MIC (Enterococcus faecalis [2]) of 16 µg/mL (≈ 48 µM), an MIC (Enterococcus faecalis [3]) of 8 µg/mL (≈ 24 µM) and an MIC (Staphylococcus aureus [4]) of 4 µg/mL (≈ 12 µM). For the same compound, the MIC (Staphylococcus aureus [5]) was 4 µg/mL (≈ 12 µM), the Activity [11] was “Active” and the MBC (Staphylococcus aureus [6]) was 4 µg/mL (≈ 12 µM).
For `CC(C)(C)c1cccc(-c2cnc3ccccc3n2)c1`, the Activity [1] was “Active”, the MIC (Enterococcus faecalis [2]) was greater than 64 µg/mL and the MIC (Enterococcus faecalis [3]) was greater than 64 µg/mL. The MIC (Staphylococcus aureus [4]) was greater than 64 µg/mL and the MIC (Staphylococcus aureus [5]) was greater than 64 µg/mL.
With `c1ccc(-c2cnc3ccccc3n2)cc1` the Activity [1] was “Active”, the MIC (Enterococcus faecalis [2]) was greater than 64 µg/mL and the MIC (Enterococcus faecalis [3]) was greater than 64 µg/mL. It also gave an MIC (Staphylococcus aureus [4]) greater than 64 µg/mL and an MIC (Staphylococcus aureus [5]) greater than 64 µg/mL.
For `C[n+]1cc(-c2cccc(C(C)(C)C)c2)nc2ccccc21.[I-]`, the Activity [1] was “Active”, the Ratio (Enterococcus faecalis [8]) was 4 and the MBC (Enterococcus faecalis [9]) was 64 µg/mL. The Ratio (Staphylococcus aureus [10]) was 8, the MBC (Staphylococcus aureus [7]) was 16 µg/mL and the MIC (Enterococcus faecalis [2]) was 16 µg/mL. For the same compound, the MIC (Enterococcus faecalis [3]) was 8 µg/mL, the MIC (Staphylococcus aureus [4]) was 2 µg/mL and the MIC (Staphylococcus aureus [5]) was 2 µg/mL. For the same compound, the Activity [11] was “inactive” and the MBC (Staphylococcus aureus [6]) was 16 µg/mL.
`CC(C)(C)c1ccc(-c2ccnc3c(CN)ccnc23)cc1` was tested, and the Activity [1] was “Active”, the MIC (Enterococcus faecalis [2]) was greater than 64 µg/mL and the MIC (Enterococcus faecalis [3]) was greater than 64 µg/mL. The MIC (Staphylococcus aureus [4]) was greater than 64 µg/mL and the MIC (Staphylococcus aureus [5]) was greater than 64 µg/mL.

Reference: ChEMBL document CHEMBL2413051, “Antibacterial activity of quinoxalines, quinazolines, and 1,5-naphthyridines” (2013)
